Experimental findings from ChEMBL document CHEMBL1135187, “The synthesis and effect of fluorinated chalcone derivatives on nitric oxide production” (Bioorg Med Chem Lett, 2002) are described below.

In assay [1] the target is T1, Nitric oxide synthase, inducible (Mus musculus) (UniProt P29477).
T1 sequence (whole entry): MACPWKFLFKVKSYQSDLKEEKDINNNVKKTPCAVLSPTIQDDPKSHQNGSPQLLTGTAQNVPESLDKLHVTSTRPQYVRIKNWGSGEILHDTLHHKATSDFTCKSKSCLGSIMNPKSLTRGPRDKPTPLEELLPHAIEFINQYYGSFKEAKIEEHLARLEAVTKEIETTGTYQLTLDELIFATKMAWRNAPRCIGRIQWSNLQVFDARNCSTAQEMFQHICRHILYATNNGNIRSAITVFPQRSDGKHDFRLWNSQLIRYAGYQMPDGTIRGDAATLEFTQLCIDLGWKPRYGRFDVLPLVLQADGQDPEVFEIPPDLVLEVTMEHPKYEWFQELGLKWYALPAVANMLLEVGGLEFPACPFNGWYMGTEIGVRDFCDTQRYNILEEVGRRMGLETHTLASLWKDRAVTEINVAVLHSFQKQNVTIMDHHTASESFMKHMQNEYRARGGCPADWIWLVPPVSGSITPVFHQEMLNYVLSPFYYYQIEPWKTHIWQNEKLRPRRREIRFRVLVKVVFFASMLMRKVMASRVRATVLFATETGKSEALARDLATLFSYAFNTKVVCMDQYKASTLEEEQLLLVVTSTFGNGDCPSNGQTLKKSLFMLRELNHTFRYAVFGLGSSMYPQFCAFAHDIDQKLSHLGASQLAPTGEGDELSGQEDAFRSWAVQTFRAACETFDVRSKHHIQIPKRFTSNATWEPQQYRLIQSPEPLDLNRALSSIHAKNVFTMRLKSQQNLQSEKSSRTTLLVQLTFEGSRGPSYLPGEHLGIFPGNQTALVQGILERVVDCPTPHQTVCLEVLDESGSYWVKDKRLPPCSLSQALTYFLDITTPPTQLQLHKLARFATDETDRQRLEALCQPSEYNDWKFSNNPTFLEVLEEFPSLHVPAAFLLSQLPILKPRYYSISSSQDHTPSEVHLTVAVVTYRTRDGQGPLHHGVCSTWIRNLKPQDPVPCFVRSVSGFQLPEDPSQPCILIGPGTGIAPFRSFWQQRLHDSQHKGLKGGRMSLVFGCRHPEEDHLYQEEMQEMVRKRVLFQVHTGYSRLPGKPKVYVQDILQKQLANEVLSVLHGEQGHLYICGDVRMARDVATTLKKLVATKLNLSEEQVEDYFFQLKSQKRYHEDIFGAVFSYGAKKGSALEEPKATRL
Description: Percent inhibition of Nitrite accumulation at a concentration of 10 uM was determined in RAW 264.7 cells. It counts as functional, cell-based. A digest of the protocol:
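Nitrite accumulation measured in RAW 264.7 cells at 2 × 10⁶/mL stimulated with E. coli LPS, with compound at 10 µM or vehicle, 37 °C, 20 h. Nitrite read fluorometrically against a sodium nitrite standard curve. Reported as mean±SEM % inhibition (n=6). One-way ANOVA followed by Dunnett's test.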

For assay [2], the target named is T2, Nitric oxide synthase, inducible (Mus musculus, UniProt P29477).
T2 sequence (P29477 whole entry): T1 sequence (whole entry)
Put plainly: Inhibitory concentration required to produce 50% inhibition of the response was determined; range-0.431.85 uM. The format is functional. Put shortly:
(§1)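 Murine RAW 264.7 macrophages (DMEM, 10% FBS, 2 mM L-glutamine, penicillin/streptomycin) at 2 × 10⁶/mL co-incubated with E. coli LPS and test compound or vehicle, 37 °C, 20 h. Nitrite in the medium measured fluorometrically against a sodium nitrite standard curve. IC50 calculated from at least four significant concentrations and reported with 95% confidence limits. MTT reduction used to check cytotoxicity.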

Assay [3] deals with T2, Nitric oxide synthase, inducible. Put plainly: Inhibitory concentration required to produce 50% inhibition of the response was determined; range-0.461.81 uM. The format is functional. Put shortly:
as §1

The target is the same in assay [4]. Put plainly: Inhibitory concentration required to produce 50% inhibition of the response was determined; range-0.541.16 uM. The format is functional. A digest of the protocol:
as §1

The target is the same in assay [5]. Description: Inhibitory concentration required to produce 50% inhibition of the response was determined; range-0.811.70 uM. The format is functional. A digest of the protocol: as §1
Assay [6] shares this target. Description: Inhibitory concentration required to produce 50% inhibition of the response was determined; range-0.150.47 uM. The format is functional. Put shortly: as §1
Assay [7] has the same target. Put plainly: Inhibitory concentration required to produce 50% inhibition of the response was determined. It counts as functional. A digest of the protocol: as §1
Assay [8] has the same target. Put plainly: Inhibitory concentration required to produce 50% inhibition of the response was determined; range-0.431.12 uM. The format is functional. A digest of the protocol: as §1

`COc1cc(OC)c(OC)cc1/C=C/C(=O)c1cccc(C(F)(F)F)c1` yielded an inhibition in assay [1] of 26.7%. In assay [1], `COc1ccc(OC)c(/C=C/C(=O)c2ccccc2C(F)(F)F)c1` yielded an inhibition of 99%. Further, it took 910 nM to reach half-maximal inhibition in assay [2] (IC50). Take `COc1ccc(/C=C/C(=O)c2ccccc2C(F)(F)F)c(OC)c1`: the inhibition in assay [1] is 77.5%. Further, the IC50 in assay [3] was found to be 840 nM. Regarding `COc1ccc(OC)c(/C=C/C(=O)c2ccc(C(F)(F)F)cc2)c1`, in assay [1], the inhibition turned out to be 60.1%. The same measure, in the same setting: next, `COc1cc(/C=C/C(=O)c2ccc(C(F)(F)F)cc2)cc(OC)c1OC`: 55.8%. On the same count and under the same terms, with `COc1ccc(/C=C/C(=O)c2ccc(F)cc2F)cc1OC` the figure was 52.4%; with `COc1cc(OC)c(OC)cc1/C=C/C(=O)c1ccc(C(F)(F)F)cc1`, 49.3%; with `COc1cc(OC)c(/C=C/C(=O)c2ccc(F)cc2F)c(OC)c1`, 59%. `COc1cc(OC)c(/C=C/C(=O)c2cccc(C(F)(F)F)c2)c(OC)c1` displayed a concentration for half-maximal inhibition (IC50) in assay [4] of 1840 nM. For the same compound, in assay [1], the inhibition turned out to be 75%. In assay [1], `COc1cc(OC)c(/C=C/C(=O)c2ccccc2C(F)(F)F)c(OC)c1` gave an inhibition of 76.3%. Besides, the half-maximal inhibitory concentration (IC50) in assay [5] came out at 1020 nM. As to `COc1ccc(/C=C/C(=O)c2ccc(C(F)(F)F)cc2)c(OC)c1`, the inhibition in assay [1] came out at 46.8%. On to `COc1cc(OC)c(OC)cc1/C=C/C(=O)c1ccccc1C(F)(F)F`, for which the inhibition in assay [1] was 73.7%. The IC50 in assay [6] turned out to be 280 nM. In turn, `COc1ccc(/C=C/C(=O)c2ccc(F)cc2)c(OC)c1` yielded an inhibition in assay [1] of 55.7%. The same measure, in the same setting: with `COc1cc(OC)c(/C=C/C(=O)c2ccc(F)cc2)c(OC)c1` the figure was 63.9%. In assay [1], `COc1cc(OC)c(/C=C/C(=O)c2ccc(C(F)(F)F)cc2)c(OC)c1` had an inhibition of 43.6%.

For the compound `COc1cc(/C=C/C(=O)c2ccc(F)cc2)cc(OC)c1OC`, inhibition in assay [7] was half-maximal at 30 nM (IC50). In assay [1], this compound gave an inhibition of 94.1%. `COc1cc(OC)c(OC)cc1/C=C/C(=O)c1ccc(F)cc1F` returned a concentration for half-maximal inhibition (IC50) in assay [8] of 640 nM. In assay [1], the inhibition was 81.7%.

As usually defined, the inhibition is the share of the control response that was lost under treatment. Low readings indicate a response near the control, high ones a response far below the control. By IC50 is commonly meant the point on the concentration scale where inhibition reaches its midpoint. Read a low IC50 as inhibition by little substance.
